# HUVEC prolif 384: inhibitors of human endothelial cell proliferation; HUVEC proliferation, CellTiter-Glo luminescence, 72 h; hits give low values; viability, % at 10 µM (by protocol); 1.1% of 86,000 active; AID 648;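 active = viability at or below 30%; inactive = viability above 30%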;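 note: 100% = median luminescence of DMSO-only cell control wells on each plate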
# Lung fibro prol: blocks proliferation of human lung fibroblasts; AID 719; LL 47 human lung fibroblast viability, ATP luminescence; hits give low values; viability, % at 10 µM; 1.1% of 85,000 active;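 active = viability at or below 50% in the single dose screen; inactive = viability above 50%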;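 note: compound exposure lasted 72 h before the ATP readout; 100% = median luminescence of untreated cell-only wells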
#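 Test system: LL 47 human lung fibroblasts / Incubation: 72 h compound exposure at 37 °C after overnight plating / Technique: luminescent ATP detection, CellTiter-Glo / Compound dosing: 0.1% DMSO in all compound wells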
# HCT116 bCat-KO: beta-catenin-lacking colon tumor cell growth suppression | HCT116 beta-catenin knockout viability, CellTiter-Glo, 60 h; hits give low values | 1.5% of 140,000 active | viability, % at 10 µM;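 active = viability at or under a set limit, the compound median less 4 SD, cut at about 6% in these data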;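 note: 0% = Hyamine 1622 control at 20 µM and 100% = untreated cell control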
# HCT116 PTEN-null: growth suppressors of cells with PTEN tumor suppressor deletion. HCT116 PTEN-null viability, CellTiter-Glo, 60 h; hits give low values. 1.2% of 140,000 active. viability, % at 10 µM;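 active = viability at or below a set limit, 4 SD under the median of all tested compounds, cut at about 3.7% in these data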;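 note: PTEN knockout HCT116 line with beta catenin targeted HCT116 as companion control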
# H69AR growth 86K: blocks growth of human H69AR lung tumor cells | AID 598 | viability, % at 10 µM | 6% of 85,000 active | H69AR lung tumor viability, ATP luminescence, 72 h; hits give low values;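 active = viability at or below 40%; inactive = viability above 40%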;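 note: multidrug resistant small cell line overexpressing MRP-1 efflux transporter; 100% = mean luminescence of untreated control wells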
# The depositor's hits bear a star; · = not tested or not shown. Many of the other results were omitted from the sample, so hits are more common in it than they were.
SMILES,HUVEC prolif 384,Lung fibro prol,HCT116 bCat-KO,HCT116 PTEN-null,H69AR growth 86K
Cc1ccc2nc(NCCCO)nc(-c3ccccc3)c2c1,64,73,23,26,8.9*
CSc1cccc(NC(=O)C(C)NS(=O)(=O)c2ccc(F)cc2)c1 (stereo not drawn),97,101,90,92,91
CCOC(=O)/C(=N\Nc1ccc(Cl)cc1)c1csc(Nc2ccccc2)n1,·,·,14,22,·
O=C(Nc1ccccc1)Nc1cc(Cl)cc(Cl)c1,28*,54,2.0*,2.2*,1.8*
Cc1nn(-c2ccccc2)c(Cl)c1/C=N/Nc1nc2ccccc2[nH]1,·,·,32,29,·
Cc1cnnc2ccc3c(no[n+]3[O-])c12,102,107,85,86,33*
N#C/C(=C\Nc1ccc2c(c1)OCCO2)c1nc2ccccc2[nH]1,74,104,80,77,19*
CSc1ccc(C2C(C#N)=C(N)Oc3cc4c(cc32)OCO4)cc1 (stereo not drawn),59,63,35,21,18*
Cc1ccc(/C=C2/SC(=S)N(CC(=O)Nc3ncc(Cc4ccc(C)cc4)s3)C2=O)cc1,93,84,82,79,4.0*
O=C(CSc1n[nH]c(-c2ccccc2)n1)c1ccc(O)c(O)c1,62,94,38,35,27*
Cc1cc(C(=O)Nc2sc3c(c2C#N)CCC(C(C)(C)C)C3)no1 (stereo not drawn),67,89,33,40,23*
NS(=O)(=O)c1cnccc1Nc1ccc(Cl)c(Cl)c1,·,·,82,86,·
COc1ccc(-c2c[n+]3c4n2CCCCC4=C(c2ccccc2)C3)cc1,47,36*,3.8*,3.5*,48
COc1ccccc1OCC(=O)NC1CCCCCC1,97,99,95,100,99
CCN(CC)S(=O)(=O)c1ccc(Cl)c(C(=O)Nc2ccc(Cl)cc2[N+](=O)[O-])c1,·,·,45,35,·
Cc1cc(N2CCOCC2)ccc1/C=C\[N+](=O)[O-],·,·,4.4*,10,·
CCOC(=O)c1c(C)[nH]c(C(=O)Cn2nnc(-c3ccccc3)n2)c1C,81,80,92,102,61
O=C(N/N=C/C=C/c1ccco1)c1cccnc1,98,105,89,85,85
O=S(=O)(CCSc1ccccn1)c1nc2ccccc2s1,37,43*,35,53,1.9*
c1ccc(-n2ncc3c(NCc4ccc5c(c4)OCO5)ncnc32)cc1,89,87,83,86,87
Cc1ccc(C)c(OCC(=O)Nc2nonc2NC(=O)COc2cc(C)ccc2C)c1,56,96,84,76,19*
Fc1ccc(Oc2nc(-c3ccccc3)nnc2C(F)(F)F)cc1,·,·,90,95,·
CCNC(=S)N/N=C/c1ccc(OCC(=O)Nc2ccc(C)cc2)cc1,·,·,73,72,·
CC(Oc1ccc(Cl)cc1Cl)C(=O)Nc1ccncc1 (stereo not drawn),81,83,61,49,34*
COC(=O)C(C(=O)OC)C(C(C)C)C(C(=O)OC)C(=O)OC,87,99,94,99,98
SMILES,HUVEC prolif 384,Lung fibro prol,HCT116 bCat-KO,HCT116 PTEN-null,H69AR growth 86K
O=C(NCCc1ccc2c(c1)OCCO2)c1ccc(F)cc1,·,·,100,82,·
COc1ccc(O)c(-c2cc(C(F)(F)C(F)F)nc(-c3ccccc3)n2)c1,80,94,93,75,34*
COc1cc(C2C3=C(CC(C)(C)CC3=O)OC(N)=C2[N+](=O)[O-])ccc1O (stereo not drawn),·,·,91,88,·
COc1ccc2c(C)nc(Nc3nc(C)c(C)c(=O)[nH]3)nc2c1,14*,13*,1.7*,1.6*,31*
CCn1c(COc2ccc(Cl)cc2)nnc1SCc1nc2ccccc2[nH]1,88,91,38,40,4.4*
C=CCn1c(-c2cccc(OC)c2)nc2nc3ccccc3nc21,82,93,86,84,34*
O=C(COC(=O)C1CCCCC1)Nc1ccc(N2CCCCC2)cc1,98,95,92,99,38*
Cc1nc2ccccn2c1C(=O)NNS(=O)(=O)c1ccc(C(C)(C)C)cc1,·,·,52,67,·
COc1cccc([C@@H]2Oc3ccc(OC)cc3C(=O)[C@H]2O)c1,·,·,5.3*,9,·
Cc1nnn(C23CC4CC(CC(CC(=O)Nc5ccc(C)c(C)c5)(C4)C2)C3)n1,·,·,89,86,·
CCOc1cccc(C(=O)Nc2cccc(-c3nnc(-c4ccc(C)cc4)o3)c2)c1,17*,37*,1.7*,3.1*,·
O=C(COC(=O)/C=C/c1ccccc1Cl)NCCc1ccc(Cl)cc1Cl,·,·,94,102,·

# Bioassay records: PubChem BioAssay, SRMLSC
